# Laboratory results from PubChem BioAssay.
# Active and inactive are the calls of the source.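 The calls were made as follows, unless noted: active = NADPH fluorescence slope more negative than the mean of all samples by about 3 SD, 99.7% confidence; inactive = the rest.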
# Tests used:
# [1] = inhibitors of TNFa-induced NFkB p65 translocation, primary screen, imaging, HUVEC, MLSMR starter and 10KST1 sets (AID 438;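 active = inhibition above 20% together with a positive visual image hit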;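 also: compound added about 3h40 before a 20 min TNFalpha stimulation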;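 as to inhibition: signal is the nuclear over cytoplasmic p65 intensity ratio per well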); details: HUVEC TNFa-induced p65 nuclear translocation; cell count: measured here: nuclei count (cytotoxicity indicator), at 2.08 µM; inhibition: at 2 µM, stronger effect = higher value, 0% TNFa-plus-vehicle, 100% no-TNFa wells
# [2] = endothelial E-selectin expression blockers – imaging, HUVEC, immunofluorescence, MLSMR starter and 10KST1 sets, primary screen (AID 487;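 active = visually confirmed hit in the image check and inhibition above 20%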;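 as to inhibition: signal is fraction of cell area covered by stained E-selectin grains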;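 as to nuclei count: 100% = median nuclei count of all wells on the same plate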); details: HUVEC TNFalpha-induced E-selectin immunofluorescence imaging, at 2 µM; inhibition: stronger effect = higher value; nuclei count: measured here: cell number, toxicity
# [3] = Primary imaging screen for DUSP6 inhibitors that restore phospho-Erk in transfected HeLa cells, chemical complementation (AID 609;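 active = compounds giving at least 50% inhibition in the cell-based MKP-3 phosphatase rescue imaging test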;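 as to inhibition: phospho-Erk level distribution per well compared with pooled transfected vehicle control wells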); details: HeLa MKP-3 transfected, phospho-Erk imaging KS statistic, at 10 µM, cells stimulated with TPA for 15 min
# [4] = target: Dual specificity protein phosphatase 6 (Homo sapiens) (UniProt Q16828); test: as above; details: HeLa MKP-3 transfected, phospho-Erk imaging KS statistic; at 10 µM; stronger effect = higher value; cells stimulated with TPA for 15 min
# [5] = target: Voltage-gated potassium channel subunit beta-2 (Rattus norvegicus) (UniProt P62483); test: inhibitors of rat Kvbeta2 reductase activity – biochemical, NADPH fluorescence, primary screen (AID 622;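 active = fluorescence slope higher than the sample average by over 3 SD, cut at about -0.22 in these data, passing the limit was not always enough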;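 also: slope of raw intensity against log time taken from 70 to 1610 s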); details: recombinant KvBeta, 4-cyanobenzaldehyde reduction, at 10 µM, stronger effect = higher value
# [6] = target: Voltage-gated potassium channel subunit beta-2 (Rattus norvegicus) (UniProt P62483); test: enhancers of rat Kvbeta2 NADPH turnover – biochemical, NADPH fluorescence, primary screen (AID 623); details: Recombinant KvBeta, NADPH fluorescence decrease slope, 10 min; at 10 µM; stronger effect = lower value;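 also: fluorescence intensity change per second fitted from 20 to 320 s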
# [7] = target: Muscarinic acetylcholine receptor M4 (Homo sapiens) (UniProt P08173); test: M4-linked GIRK flux change, two-sided – cell-based, HEK293 M4/GIRK, thallium flux, BTC-AM, M4 allosteric agonist project, primary screen (AID 625;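 active = fluorescence slope after compound addition differing from the mean of all tested samples at 99.7% confidence, mostly higher but some lower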;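 also: thallium influx through GIRK channels coupled to M4 in HEK293 cells with BTC-AM dye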); details: at 10 µM, actives lie on both sides
# Method in brief: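 Material – HEK293 cells with M4 receptor and GIRK channels · Buffer or medium – pH 7.3 thallium assay buffer · Doses – one dose, 10 µM final · Timing – cells overnight at 37 °C, BTC-AM loading 1 h, reads 2 min total · Measured by – kinetic fluorescence with BTC-AM dye · Controls – carbachol and DMSO controls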
# [8] = inhibitors of larval lipid processing in zebrafish, primary screen, whole organism, PED6 fluorescence, gall bladder and intestine (AID 686;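 active = a full or partial loss of lipid-probe fluorescence in the fish gall bladder, intestine or both, judged by eye; inactive = no fluorescence loss, or compound toxic to the fish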;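 also: larvae 5 to 7 days old with five fish per well; signal comes from phospholipase A2 cleavage of quenched PED6 carried via bile; overnight exposure to compound and PED6 before scoring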); details: Zebrafish larvae PED6 lipid processing, fluorescence scoring; screened at 20 µM (by protocol)
# Method in brief: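 system = live zebrafish larvae aged 5-7 days, whole organism | probe or stimulus = ingested quenched lipid PED6 at 100 nM | doses = 20 µM single dose | timing = overnight exposure | detection = fluorescence microscopy with visual scoring of gall bladder and intestine | read-out = visual per-well fluorescence inhibition score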
# [9] = loss of swimming-algae plug formation – whole organism, Chlamydomonas reinhardtii, WT vs cilia-less mutant, absorbance, 96-well, primary screen (AID 463189;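 active = inhibition at or above 50% relative to wild type and mutant plate controls; inactive = inhibition below 50%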;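 also: 0% = wild type cc124 cells in DMSO and 100% = ciliumless bld1 mutant cells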); details: Chlamydomonas reinhardtii gravitaxis, OD600 absorbance, 2 days; at 10 µM; stronger effect = higher value
# [10] = measured here: cell density z-score
# [11] = measured here: nuclear c-Myc green intensity z-score
# [12] = measured here: nuclear pErk red intensity z-score, stronger effect = higher value
# Sequence of Dual specificity protein phosphatase 6 (Homo sapiens) (Q16828 whole entry, looked up): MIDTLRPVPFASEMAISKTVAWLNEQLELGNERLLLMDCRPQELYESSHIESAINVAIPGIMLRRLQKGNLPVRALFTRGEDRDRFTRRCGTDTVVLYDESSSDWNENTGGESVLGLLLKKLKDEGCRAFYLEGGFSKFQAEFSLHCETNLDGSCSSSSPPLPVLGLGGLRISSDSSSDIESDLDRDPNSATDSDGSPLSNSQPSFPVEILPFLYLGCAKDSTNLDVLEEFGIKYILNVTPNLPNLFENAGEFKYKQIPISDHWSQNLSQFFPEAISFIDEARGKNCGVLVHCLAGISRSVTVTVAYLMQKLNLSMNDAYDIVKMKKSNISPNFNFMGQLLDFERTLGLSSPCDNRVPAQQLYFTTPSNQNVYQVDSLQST
# Sequence of Voltage-gated potassium channel subunit beta-2 (Rattus norvegicus) (P62483 whole entry, looked up): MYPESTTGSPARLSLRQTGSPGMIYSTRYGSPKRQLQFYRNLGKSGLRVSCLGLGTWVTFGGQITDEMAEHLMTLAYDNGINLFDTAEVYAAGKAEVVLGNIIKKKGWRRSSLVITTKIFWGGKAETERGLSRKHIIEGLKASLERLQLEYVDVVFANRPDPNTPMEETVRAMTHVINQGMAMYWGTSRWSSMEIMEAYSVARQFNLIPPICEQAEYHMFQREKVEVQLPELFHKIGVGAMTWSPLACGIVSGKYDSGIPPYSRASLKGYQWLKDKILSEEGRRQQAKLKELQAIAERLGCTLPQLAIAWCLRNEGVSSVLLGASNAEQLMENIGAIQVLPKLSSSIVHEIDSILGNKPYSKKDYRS
# Sequence of Muscarinic acetylcholine receptor M4 (Homo sapiens) (P08173 whole entry, looked up): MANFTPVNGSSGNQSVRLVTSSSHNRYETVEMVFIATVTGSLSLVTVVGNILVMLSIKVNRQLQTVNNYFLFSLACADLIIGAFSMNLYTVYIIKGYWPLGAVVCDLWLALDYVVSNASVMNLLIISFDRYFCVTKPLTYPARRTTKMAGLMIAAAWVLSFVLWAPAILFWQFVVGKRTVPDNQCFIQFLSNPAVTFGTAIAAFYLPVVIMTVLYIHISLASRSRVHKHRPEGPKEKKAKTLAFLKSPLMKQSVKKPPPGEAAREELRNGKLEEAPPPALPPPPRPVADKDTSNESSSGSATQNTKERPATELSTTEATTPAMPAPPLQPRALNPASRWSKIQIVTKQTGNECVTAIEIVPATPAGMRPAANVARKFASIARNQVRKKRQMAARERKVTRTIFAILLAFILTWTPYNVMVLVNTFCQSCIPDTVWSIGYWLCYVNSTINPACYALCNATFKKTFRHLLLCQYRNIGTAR
Structure (SMILES),cell count [1],inhibition [1],inhibition [2],nuclei count [2],"z-score [3, 10]","z-score [3, 11]","z-score [3, 12]",inhibition [4],fluorescence slope [5],NADPH fluorescence slope [6],fluorescence slope [7],outcome [8],inhibition [9]
O=c1oc2c(CN3CCCCC3)c(O)ccc2c2c1CCCCC2,566,-6.1% (inactive),34% (inactive),168%,1.43,-1.18,-0.137,14.4% (inactive),-0.00573 (inactive),8.5e-07 (inactive),0.00521 (inactive),inactive,3.57% (inactive)
CCSC1=C(C#N)C(c2cccs2)C(C(=O)OC)=C(C)N1 (stereo not given),704,-1% (inactive),-26.7% (inactive),161%,1.09,-0.139,-1.35,2.46% (inactive),-0.442 (inactive),-5.3e-05 (inactive),0.00541 (inactive),inactive,-1.08% (inactive)
O=C1CC(c2ccco2)CC(O)=C1C=NCCN1CCN(C2CC(=O)N(c3ccccc3)C2=O)CC1 (stereo not given),378,-0.3% (inactive),-133% (inactive),162%,-1.98,0.592,0.0438,-4.78% (inactive),-0.462 (inactive),-6e-05 (inactive),0.00456 (inactive),inactive,-7.38% (inactive)
c1ccc(-n2ncc3c(NCC4CCCO4)ncnc32)cc1 (stereo not given),597,-4% (inactive),-84.5% (inactive),113%,-2.6,-0.155,1.07,1.42% (inactive),-0.389 (inactive),-9.3e-05 (inactive),0.00807 (inactive),inactive,-15.2% (inactive)
CC(=O)NCC(=O)OCN1C(=O)c2ccccc2C1=O,520,-8.8% (inactive),-105% (inactive),154%,0.466,-1.64,-0.405,15.9% (inactive),-0.376 (inactive),7.5e-06 (inactive),0.00573 (inactive),inactive,20% (inactive)
Cc1ccc(-n2ncc3c(N4CCCC4)ncnc32)c(C)c1,615,-13.7% (inactive),4.8% (inactive),158%,0.427,-1.76,-0.345,-2.59% (inactive),-0.327 (inactive),-4.9e-06 (inactive),0.00689 (inactive),inactive,147% (active)
CC(NC(=O)Nc1nnc(C(F)(F)F)s1)(C(F)(F)F)C(F)(F)F,640,3.6% (inactive),-157% (inactive),149%,-0.473,0.624,0.273,1.63% (inactive),-0.465 (inactive),-5.5e-05 (inactive),0.00252 (inactive),inactive; toxic,1.97% (inactive)
COCCn1c(SCc2c(F)cccc2Cl)nc2c1c(=O)[nH]c(=O)n2C,654,3.4% (inactive),-11.2% (inactive),115%,1.7,-2.3,-0.397,40.7% (inactive),-0.44 (inactive),-5.5e-05 (inactive),0.00509 (inactive),inactive,15.2% (inactive)
Cc1cccc(N2CC(=O)N(c3cccc(C)c3)CC2=O)c1,691,-1.4% (inactive),-33.5% (inactive),201%,-0.963,0.808,-0.574,3.97% (inactive),-0.477 (inactive),-5.4e-05 (inactive),0.00702 (inactive),inactive,-8.04% (inactive)
Cc1cc(/C=N/n2cnnc2)c(C)n1-c1ccc2c(c1)OCO2,374,0.6% (inactive),-13.7% (inactive),97.4%,-1.04,0.298,0.807,14% (inactive),-0.569 (inactive),-6.1e-05 (inactive),0.00571 (inactive),inactive,-15.4% (inactive)
CN(C)CCCN1C(=O)C(=O)/C(=C(/O)c2ccccc2)C1c1ccccn1 (stereo not given),473,-8.2% (inactive),-97.3% (inactive),158%,1.03,-1.2,0.352,1.04% (inactive),-0.486 (inactive),-6.1e-05 (inactive),0.00459 (inactive),inactive,10.1% (inactive)
C=CCc1cccc(/C=N/n2cnnc2)c1O,534,-6.9% (inactive),-121% (inactive),136%,-0.238,0.5,-0.321,13.4% (inactive),-0.446 (inactive),-0.00012 (inactive),0.00478 (inactive),inactive,-8.96% (inactive)
Cc1ccc(-n2c(SCC(=O)NCc3ccco3)nc3nc4c(cc3c2=O)COC(C)(C)C4)cc1,518,-21.3% (inactive),9.1% (inactive),176%,0.611,-1.97,0.29,3.97% (inactive),-0.408 (inactive),-1.9e-05 (inactive),0.00603 (inactive),inactive,17% (inactive)
O=C(Oc1oc(-c2ccco2)nc1C=Nc1ccccc1)c1ccco1,504,15% (inactive),-2% (inactive),108%,-2.44,1.67,-0.418,22.1% (inactive),-0.504 (inactive),-3.8e-05 (inactive),0.0053 (inactive),inactive,38.4% (inactive)
Cn1c(=O)c2c(nc(NCc3ccco3)n2Cc2ccc(Cl)cc2Cl)n(C)c1=O,644,3.3% (inactive),-21.8% (inactive),104%,-0.0402,-0.421,0.466,12.8% (inactive),-0.405 (inactive),-1.9e-05 (inactive),0.00546 (inactive),inactive,-11.8% (inactive)
CCOc1ccc(N=C2C(=O)N(CN3CCOCC3)c3ccccc32)cc1,653,-4.3% (inactive),-371% (inactive),156%,0.894,-0.754,-0.416,10.1% (inactive),-0.486 (inactive),-7.9e-05 (inactive),0.00278 (inactive),inactive,9.3% (inactive)
OC1(C2(O)CC(c3ccccc3)ON2)CCCCC1 (stereo not given),713,6.2% (inactive),-8.5% (inactive),141%,0.0893,0.138,-1.51,-5.81% (inactive),-0.444 (inactive),-3.6e-05 (inactive),0.00531 (inactive),inactive,0.004% (inactive)
CC1(C)CC(=O)C(C=NCCN2CCN(CCc3ccccc3)CC2)=C(O)C1,367,-0.8% (inactive),-22.3% (inactive),94.1%,-1.16,0.888,-1.15,-2.69% (inactive),-0.506 (inactive),1.2e-05 (inactive),0.00481 (inactive),inactive,-9.36% (inactive)
Cc1cccn2c(=O)c3cc(C(N)=S)c(=N)n(CCCOC(C)C)c3nc12,637,-5.4% (inactive),-92.7% (inactive),153%,1.81,-0.956,-1.49,12.7% (inactive),-0.447 (inactive),-3.3e-05 (inactive),0.00286 (inactive),inactive,145% (active)
CCN(CC)CCN1C(=O)C(=O)/C(=C(/O)c2ccc(OC)cc2)C1c1ccco1 (stereo not given),710,-1.4% (inactive),4.1% (inactive),163%,0.167,0.629,0.173,-7.67% (inactive),-0.496 (inactive),-6.6e-05 (inactive),0.00632 (inactive),inactive,5.19% (inactive)
